Measured values from different studies.
Compare with care: the assays were run in different laboratories.
Target: Interleukin-1 receptor-associated kinase 4 (IRAK4, Homo sapiens, UniProt Q9NWZ3)
Residues used in one study (Q9NWZ3 1-460): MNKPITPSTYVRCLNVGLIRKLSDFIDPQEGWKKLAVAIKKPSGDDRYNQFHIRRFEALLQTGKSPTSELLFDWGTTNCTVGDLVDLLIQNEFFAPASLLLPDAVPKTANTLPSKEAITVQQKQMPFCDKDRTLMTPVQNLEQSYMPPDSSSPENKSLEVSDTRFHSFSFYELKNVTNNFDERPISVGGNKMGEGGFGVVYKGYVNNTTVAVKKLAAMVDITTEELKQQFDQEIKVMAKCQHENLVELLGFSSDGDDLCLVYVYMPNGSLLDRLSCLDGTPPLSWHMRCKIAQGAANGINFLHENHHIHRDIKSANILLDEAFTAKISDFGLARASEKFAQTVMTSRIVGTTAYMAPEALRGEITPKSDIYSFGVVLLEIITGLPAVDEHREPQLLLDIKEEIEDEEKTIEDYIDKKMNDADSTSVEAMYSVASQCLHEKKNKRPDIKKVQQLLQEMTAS

COc1cnc(Nc2cccc(S(N)(=O)=O)c2)nc1N1CCN(c2ccccc2)CC1
remaining binding (binding, competition with immobilised ligand; 1 µM): 65%

O=C(NCC1CCOCC1)c1n[nH]cc1NC(=O)c1c(F)cccc1F
remaining binding (binding, competition with immobilised ligand; 1 µM): 100%

COc1cnc(Nc2cccc(S(N)(=O)=O)c2)nc1N1CCN(c2ccccc2)C(=O)C1
remaining binding (binding, competition with immobilised ligand; 1 µM): 88%

O=C(O)[C@H]1[C@H](Cn2nnc3ccccc3c2=O)CC[C@@H]1C(=O)c1ccc(OCCC2CCOCC2)cc1
remaining binding (cell-free assay, competition with immobilised ligand; 1 µM): 76%

FC(F)(F)Oc1cccc(-c2cnc3ccc(-c4ccncc4)nn23)c1
remaining binding (cell-free assay, competition with immobilised ligand; 5 µM): 1.6%

CC1CCCN1c1nccc(-c2cnn3ncccc23)n1 (centres unmarked)
remaining binding (binding; 1 µM): 84%

Cc1cnc(Nc2ccc(C(=O)N3CCC(N4CCCC4)CC3)cc2)nc1-c1cc2ccccc2s1
remaining binding (binding, competition with immobilised ligand; 1 µM): 45%

CN(C)c1nccc(-c2cnn3ncccc23)n1
remaining binding (binding; 1 µM): 73%

O=C(NCCCN1CCOCC1)c1ccc(Nc2ncc(Cl)c(-c3ccc(Cl)s3)n2)cc1
remaining binding (binding, competition with immobilised ligand; 1 µM): 75%

O=C(NCc1ncc(C(F)(F)F)cc1Cl)c1ccc2c(c1)C1(CCS(=O)(=O)CC1)[C@H](C1CC1)N2S(=O)(=O)c1ccc(F)cc1
remaining binding (cell-free assay, competition with immobilised ligand; 1 µM): 100%

N[C@@H]1CCN(c2nccc(-c3cnn4ncccc34)n2)C1
remaining binding (binding; 1 µM): 99%

CCS(=O)(=O)c1cc2cc(C[C@@](O)(CC(C)(C)c3ccc(F)cc3C(N)=O)C(F)(F)F)[nH]c2cn1
remaining binding (cell-free assay, competition with immobilised ligand; 1 µM): 100%

C[C@H]1CCN(c2nccc(-c3cnn4ncccc34)n2)C1
remaining binding (binding; 1 µM): 73%

O=C(c1ccc(Nc2ncc(Cl)c(-c3cc4ccccc4s3)n2)cc1)N1CCC(N2CCCC2)CC1
remaining binding (binding, competition with immobilised ligand; 1 µM): 57%

O=C(Nc1ccc(Oc2ccc(F)cc2)cc1)N1CCc2ncccc2[C@H]1c1ccc(F)cc1
remaining binding (cell-free assay, competition with immobilised ligand; 1 µM): 96%

Nc1ncc2c(n1)-c1c([nH]c3ccc(C#CC4CC4)cc13)CCCC2
remaining binding (binding, competition with immobilised ligand; 1 µM): 86%

Cn1cc(Cl)c2c(Oc3c(F)cc(Nc4cc(Cl)nc(N)n4)cc3F)ccnc21
remaining binding (cell-free assay, competition with immobilised ligand; 0.1 µM): 90%

CN(c1nccc(-c2cnn3ncccc23)n1)C1CC1
remaining binding (binding; 1 µM): 100%

CCOC(=O)c1cc2cc(-c3cc(C(=O)NCc4ccc(C(=O)O)cc4)nn3C)ccc2[nH]1
remaining binding (cell-free assay, competition with immobilised ligand; 0.1 µM): 91%

CN(C)c1nccc(-c2cnc3ncccn23)n1
remaining binding (binding; 1 µM): 74%
